Screening results (PubChem)
Shown are actives, neighbours in structure and some others; about 3.6% of the full set was active somewhere.
GRIN3A LBD mod = modulators (binders) of human NR3A ligand-binding domain; NR3A LBD differential scanning fluorimetry, Tm shift; 0% = protein alone, 100% = glycine-bound protein; Tm shift relative to glycine control, % at 25 µM; actives 2.5% (n = 340,000); AID 1259313;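 active means melting temperature shift of at least 10% of the positive control shift, at one fixed dose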
UCH37 DUB inh = human UCH37 deubiquitinating enzyme inhibition; Q9Y5K5; purified proteasome/UCH37, Ub-AMC cleavage fluorescence; inhibition, % (no concentration beside the values); actives 0.33% (n = 330,000); AID 588478;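 active means mean inhibition over replicate wells above about 20%, limit read from the data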;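 further: 0% = compound-free wells with enzyme and 100% = wells lacking proteasome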
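Test system – human UCH37 enzyme supplied as purified proteasome complex · Incubation – 30 min preincubation with enzyme, 25 min cleavage at room temperature · Detection – AMC fluorescence from Ub-AMC cleavage, excitation 355 nm, emission 460 nm · Benchmarks – no-proteasome wells (full inhibition) and compound-free wells (no inhibition)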
SENP1 FRET inh = blocks the human SENP1 SUMO protease catalytic domain. Q9P0U3. recombinant SENP1 catalytic domain, CyPet-SUMO1-YPet FRET cleavage. inhibition, % at 10 µM. actives 0.21% (n = 360,000);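 active means inhibition at least 30% at 10 µM, raw YFP signal under a set limit, fluorescence ratio 0.5 to 1.5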;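 further: 0% = enzyme with DMSO and 100% = no enzyme wells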
Target sequence (Q9P0U3 419-644 limits assumed): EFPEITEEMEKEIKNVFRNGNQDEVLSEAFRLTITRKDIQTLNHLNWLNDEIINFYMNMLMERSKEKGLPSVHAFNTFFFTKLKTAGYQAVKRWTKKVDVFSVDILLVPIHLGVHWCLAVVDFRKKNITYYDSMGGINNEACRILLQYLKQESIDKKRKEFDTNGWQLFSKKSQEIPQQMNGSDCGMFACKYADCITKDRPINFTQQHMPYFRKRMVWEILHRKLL
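Test system: recombinant human SENP1 catalytic domain, His6-tagged / Medium: pH 8 Tris buffer with EDTA, NaCl, BME, BSA, NP40, catalase / Also added: SUMO1 FRET substrate flanked by Cypet and Ypet, 25 nM / Times: 50 min reaction at room temperature / Signal: FRET, CFP and YFP emission / Control set: no-enzyme low control and enzyme-plus-DMSO high control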
NadD block = blocks S. aureus nicotinate mononucleotide adenylyltransferase; purified NadD enzyme, colorimetric absorbance read-out; inhibition, % at 20 µM; actives 0.78% (n = 360,000); AID 602399; in the data active means inhibition above about 26%
ATG4B inh = blocks human ATG4B protease cleavage of LC3 substrate | inhibition, % at 8.33 µM | AID 504462 | ATG4B cleavage of LC3-PLA2, NBD-HPC fluorescence, 1 h | Q9Y4P1 | actives 0.51% (n = 340,000); in the data active means inhibition above about 40%
Target sequence (Q9Y4P1 whole entry, looked up): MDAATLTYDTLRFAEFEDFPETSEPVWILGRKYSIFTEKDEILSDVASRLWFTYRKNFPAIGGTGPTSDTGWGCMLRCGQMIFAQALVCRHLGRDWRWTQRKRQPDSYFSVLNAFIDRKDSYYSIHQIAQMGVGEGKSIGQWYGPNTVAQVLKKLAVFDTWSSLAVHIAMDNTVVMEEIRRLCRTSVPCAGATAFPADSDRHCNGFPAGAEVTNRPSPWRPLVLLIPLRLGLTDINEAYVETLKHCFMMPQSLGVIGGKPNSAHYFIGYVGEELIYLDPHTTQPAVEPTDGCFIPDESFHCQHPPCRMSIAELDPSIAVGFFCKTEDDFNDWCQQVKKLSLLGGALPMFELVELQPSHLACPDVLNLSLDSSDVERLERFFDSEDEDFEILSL
An asterisk follows results filed as active; i = inactive; . = not tested or not shown.

SMILES	GRIN3A LBD mod	UCH37 DUB inh	SENP1 FRET inh	NadD block	ATG4B inh
O=C1NC[C@H](Cc2ccccc2)N(C[C@@H]2CCCN2C[C@H](Cc2ccccc2)N2C[C@H](Cc3ccccc3)N(CC3CCCCC3)C(=O)C2=O)C1=O	.	.	3	22	.
CC(C)(C)NC(=O)C(=O)NN=Cc1cccs1	.	7	.	.	.
COc1ccccc1NC(=O)/C(=C/c1cccc([N+](=O)[O-])c1)c1ccccc1	11*	2	3	-7	6
CC(=O)Nc1ccc(Nc2nc(-c3cc4ccccc4oc3=O)cs2)cc1	4	1	-6	9	-22
Cc1cccc(C2=NN(c3ccc(Br)cc3)[C@@H](C(=O)N3CCOC3=O)[C@@H]2c2ccccc2)c1	15*	i	-127	19	-4
O=C(N/C(=N\O)c1ccccc1)Nc1ccc(Cl)cc1	23*	.	-5	-3	2
CC(C)C[C@@H](CN1CCC[C@H]1CN1C(=O)C(=O)NC[C@@H]1Cc1ccc(O)cc1)N1C[C@H](Cc2ccccc2)N(CC2CCCCC2)C(=O)C1=O	.	.	0	28	.
COc1ccc(C=NNC(=O)Cc2csc(Nc3cccc(C(F)(F)F)c3)n2)cc1C	.	0	.	.	.
Cc1cccc(C)c1OCc1cc(C(=O)N2CCN3CCCC3C2)no1 (stereo not given)	13*	-2	-6	-1	7
Cc1ccccc1-c1cc(=O)c2ccccc2o1	-3	4	2	-3	6
COc1ccc(C)cc1Nc1n[n+](C)c(-c2ccc(O)cc2O)s1	-1	23*	-1	2	-2
O=C(Nc1cccc(Cl)c1)c1cc(S(=O)(=O)N2CCOCC2)cs1	31*	6	0	2	-14
CCOc1ccc(OCCCC(=O)NCCc2ccc(OC)cc2)cc1	34*	-2	-1	-4	1
CCCCCOC(=O)Nc1ccc(S(=O)(=O)Nc2cccc([N+](=O)[O-])c2)cc1	28*	5	2	-4	-2
COc1cccc(-c2nc(-c3ccc(NC(=O)c4cccs4)cc3)no2)c1	15*	-8	1	-5	-12
O=[N+]([O-])c1cc(-c2n[nH]c(-c3ccccc3)n2)cc([N+](=O)[O-])c1	27*	3	1	-2	5
COc1cc(C)c(Cl)cc1S(=O)(=O)NCc1ccco1	3	0	-1	0	-3
c1cnc2ncc3sccc3c2c1	-1	28*	0	-4	2
COc1ccc(Cl)cc1-c1nc(-c2ccc(NC(=O)c3ccncc3)cc2)no1	26*	6	-1	2	-11
Cc1nnc(SCC(=O)NN=Cc2ccc(-c3ccc(C)c(Cl)c3)o2)s1	.	-31	.	.	.
Cc1cc(C)c(NS(=O)(=O)c2ccc3c(c2)oc(=O)n3C)c(C)c1	.	.	6	1	.
Cc1ccc(C(=O)ON=C(N)c2ccc(C(F)(F)F)cn2)cc1	.	2	.	.	.
O=C(COC(=O)c1ccco1)Nc1ccc(Br)cc1	11*	1	2	-1	-2
CC[n+]1c(/C=C/N(C)c2ccccc2)n(-c2ccccc2)c2ccc(-c3nc4ccccc4s3)cc21	4	-17	-80	32*	0
CCSc1nnc(NC(=O)c2ccc(S(=O)(=O)N(C)C)cc2)s1	2	-3	2	-1	3
SMILES	GRIN3A LBD mod	UCH37 DUB inh	SENP1 FRET inh	NadD block	ATG4B inh
O=C(/C=C/c1c(Cl)cccc1Cl)Nc1ccncc1	27*	-1	0	3	-15
CCC(=O)OC1(C)C(=O)C=C2C=C(c3ccsc3)OC=C2C1=O (stereo not given)	-4	2	5	21	82*
NS(=O)(=O)c1ccc(NC(=O)/C=C/c2ccccc2[N+](=O)[O-])cc1	5	1	2	3	-13
Cc1nn(-c2ccccc2)c(Cl)c1C=NNS(=O)(=O)c1ccc(Br)cc1	.	5	.	.	.
CCOc1ccc(S(=O)(=O)Nc2ccc(C(=O)NN=C(C)c3ccc(-n4ccnc4)cc3)cc2)cc1	.	-1	.	.	.
O=C(CC(SCCO)c1ccc([N+](=O)[O-])cc1)c1ccco1 (stereo not given)	40*	3	1	-3	11
CS(=O)(=O)NC1c2cccc3cccc(c23)C1Sc1nncn1/N=C/c1ccco1 (stereo not given)	20*	.	1	2	-14
O=C(Nc1ccc(NC(=S)NC(=O)c2cccs2)cc1)c1ccccc1	26*	6	0	1	13
COc1ccc(CC(=O)NN=Cc2ccc(C)s2)cc1	.	6	.	.	.
CN(C)S(=O)(=O)c1ccc(Cl)c(NC(=O)COc2ccccc2[N+](=O)[O-])c1	13*	.	-1	0	10
O=c1cc(-c2ccccc2)c2c(O)cc(O)cc2o1	-7	-3	-9	-2	4
Cc1nc(NC(=O)c2cc3ccccc3o2)sc1C	-3	-12	-1	-6	3
CCc1ccc2nc(N=C(N)NC(=O)c3ccccc3)nc(C)c2c1	.	0	.	.	.
Cc1ccc(CNC(=O)c2cc(-c3ccccc3)n(Cc3cc(C)no3)n2)cc1	2	24*	-1	-3	37
Cn1cccc1/C=C1\SC(=S)N(NC(=O)c2cccc(Cl)c2)C1=O	13*	7	-94	7	1
Cc1cc(C)n(-c2ccc(C(=O)Nc3ccc(S(=O)(=O)NCc4ccco4)cc3)cc2)n1	17*	2	-2	3	-9
C=CCNC(=S)NN=Cc1ccc(C(C)(C)C)cc1	.	5	.	.	.
O=S(=O)(Nc1nc2ccccc2nc1Nc1cccc(S(=O)(=O)N2CCCCC2)c1)c1ccccc1	13*	-13	-146	25	32
Cc1ccc(/C=N/NC(=O)c2nnn(-c3nonc3N)c2CSc2ccc(Cl)cc2)cc1	26*	.	2	17	4
COc1ccc(NC(=O)CCCNC(=O)c2ccc(Cl)cc2)cc1OC	1	1	-1	-5	-5
Cc1ccc(C(=O)Nc2nc3ccc(S(C)(=O)=O)cc3s2)o1	1	7	-4	-1	-13
CCN(CC)CCNC(=S)N1CCn2c(nc3ccccc32)C1	-2	2	0	-10	0
CCOc1cc(C)c(Cl)cc1S(=O)(=O)NCc1ccco1	20*	3	1	1	0
COc1cc(C=NNC(=O)c2ccoc2C)ccc1OCCN1CCCCC1	.	2	.	.	.
CCCCC[n+]1ccn(C2=C([O-])c3ccccc3C(=O)/C2=N\S(=O)(=O)c2ccccc2)c1	-1	24*	-1	4	1
SMILES	GRIN3A LBD mod	UCH37 DUB inh	SENP1 FRET inh	NadD block	ATG4B inh
COc1cc(/C=C/c2nc3ccccc3c(=O)[nH]2)cc(Cl)c1O	27*	7	-24	-2	8
CC1CC(=NNc2nc3ccccc3[nH]2)CC(C)(C)C1 (stereo not given)	.	6	.	.	.
CCn1c(SCC(=O)NN=Cc2c[nH]c3ccccc23)nnc1-c1ccc(C)cc1	.	4	.	.	.
COc1cccc(NC(=O)CN(C)C(=O)c2ccc(NC(=O)CC3SC(N4CCCC4)=NC3=O)cc2)c1 (stereo not given)	11*	2	0	7	-12
COc1cccc(C=NNC(=O)c2ccccc2N(Cc2ccccc2)S(=O)(=O)c2ccccc2)c1OC	.	0	.	.	.
Cc1cc(C)n(C(=O)CNc2cccc(Cl)c2C)n1	10*	5	0	6	11
NC(=NO)c1ccc(N2CCN(c3ncccc3C(F)(F)F)CC2)nc1	.	1	.	.	.
